Measured values taken from ChEMBL document CHEMBL4350959, “Design and Identification of a Novel, Functionally Subtype Selective GABAA Positive Allosteric Modulator (PF-06372865)” (J Med Chem, 2019).
Values after ≈ are worked out from the molar mass of the structure shown.

Legend:
[1] = Lipophilicity, log D of the compound; format: physicochemical; conditions: octanol/water
How it was run: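 LogD was either measured or calculated with an internal logD model.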

[2] = Volume of distribution at steady state in dog; format: ADME, Canis lupus familiaris; conditions: in vivo, read-out: Vdss
[3] = Oral bioavailability in dog; format: ADME, organism-based, Canis lupus familiaris; conditions: in vivo
[4] = Solubility of the compound at pH 6.5; format: physicochemical; conditions: buffer
[5] = Volume of distribution at steady state in rat; format: ADME; conditions: in vivo, read-out: Vdss
[6] = Permeability in RRCK cells; format: ADME, cell-based, Canis lupus familiaris, MDCKII-LE; conditions: dog, MDCK; read-out: permeability
How it was run: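 Transcellular permeability across Ralph Russ canine kidney (RRCK) cell monolayers, reported as x10^-6 cm/sec.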

[7] = Oral bioavailability in rat; format: ADME, organism-based; conditions: in vivo

SMILES | logD [1] | further results
CCn1cnc2c(-c3ccc(F)c(OCc4ccccn4)c3)cnnc21 | 2.5 | 
CC(C)n1cnc2c(-c3ccc(F)c(Oc4ccc(C#N)cn4)c3)cnnc21 | 2.7 | 
CCn1cnc2c(-c3ccc(F)c(-c4ccc(S(C)(=O)=O)cc4OC)c3)cnnc21 | 2.5 | 
CCn1cnc2c(-c3ccc(Cl)c(-c4ccc(S(=O)(=O)CC)cc4OC)c3)cnnc21 | 3.1 | 
CCn1cnc2c(-c3ccc(F)c(Oc4cnc(C#N)nc4)c3)cnnc21 | 2 | 
CCn1cnc2c(-c3ccnc(OC)c3)cnnc21 | 1.5 | 
CCn1cnc2c(-c3ccnc(Oc4ccccc4)c3)cnnc21 | 2.6 | 
CCn1cnc2c(-c3ccc(F)c(-c4cc5c(cc4OC)C(=O)N(C)C5)c3)cnnc21 | 2.6 | Vd [2]: 2.61 L/kg; bioavailability [3]: 43%; solubility [4]: 15 µM (≈ 6.26 µg/mL); Vd [5]: 0.55 L/kg; Papp [6]: 21 ×10⁻⁶ cm/s; bioavailability [7]: 76%
CCn1cnc2c(-c3ccc(F)c(-c4ccc(S(=O)(=O)C(C)C)cc4OC)c3)cnnc21 | 3 | 
CCn1cnc2c(-c3ccc(F)c(-c4ccc(S(=O)(=O)C5CC5)cc4OC)c3)cnnc21 | 2.7 | 
CCn1cnc2c(-c3ccc(F)c(-c4ccc(S(=O)(=O)CC)cc4F)c3)cnnc21 | 2.6 | 
CC(=O)N1CC(Oc2cc(-c3cnnc4c3ncn4C(C)C)ccc2F)C1 | 1.6 | 
N#Cc1ccc(Oc2cc(-c3cnnc4c3ncn4C3CC3)ccc2F)nc1 | 2.3 | 
CCn1cnc2c(-c3ccc(F)c(Oc4ccc(C#N)cn4)c3)cnnc21 | 2.3 | 

More lines, main results first:

logD [1] | SMILES | further results
2.8 | CCn1cnc2c(-c3ccc(F)c(-c4cccc(C(=O)NC)c4)c3)cnnc21 | 
2.6 | CCn1cnc2c(-c3ccc(F)c(Oc4ccnc(C)c4)c3)cnnc21 | 
2.8 | CCS(=O)(=O)c1ccc(-c2cc(-c3cnnc4c(OC)cnn34)ccc2F)cc1 | 
2.6 | CCn1cnc2c(-c3ccc(F)c(-c4ccc5c(c4)C(=O)N(C)C5)c3)cnnc21 | 
3.2 | CCn1cnc2c(-c3ccc(F)c(-c4ccc(S(=O)(=O)CC)cc4Cl)c3)cnnc21 | 
2.6 | CCn1cnc2c(-c3ccc(F)c(-c4cccnc4)c3)cnnc21 | 
2.9 | Cc1cc(-c2cc(-c3cnnc4c3ncn4C3CC3)ccc2F)ccn1 | 
2.5 | CCn1cnc2c(-c3ccc(F)c(-c4ccc(C(=O)N(C)C)cc4)c3)cnnc21 | 
2.7 | CCn1cnc2c(-c3ccc(F)c(-c4ccc(S(=O)(=O)CC)cc4OC)c3)cnnc21 [DARIGABAT] | Vd [2]: 3.4 L/kg; bioavailability [3]: 130%; solubility [4]: 95 µM (≈ 41.8 µg/mL); Vd [5]: 2.1 L/kg; Papp [6]: 17 ×10⁻⁶ cm/s; bioavailability [7]: 99%
2.7 | CCn1cnc2c(-c3ccc(F)c(-c4ccc5c(c4)CN(C)C5=O)c3)cnnc21 | 
2.3 | CCn1cnc2c(-c3ccc(F)c(Oc4cccc(S(=O)(=O)CC)c4)c3)cnnc21 | 
1.6 | CCn1cnc2c(-c3ccnc(Oc4cccc(S(=O)(=O)CC)c4)c3)cnnc21 | 
3.3 | CCOc1cc(S(=O)(=O)CC)ccc1-c1cc(-c2cnnc3c2ncn3CC)ccc1F | 
2.9 | CCn1cnc2c(-c3ccc(F)c(-c4ccc(S(=O)(=O)CC)cc4)c3)cnnc21 | 
3.5 | CCc1cnn2c(-c3ccc(F)c(-c4ccc(S(=O)(=O)CC)cc4)c3)cnnc12 | 
3 | CCn1cnc2c(-c3ccc(F)c(-c4cc(C(=O)NC)ccc4F)c3)cnnc21 | 
3.1 | Cc1cc(-c2cc(-c3cnnc4c3ncn4C(C)C)ccc2F)ccn1 | 
3.9 | CCc1cnn2c(-c3ccc(F)c(-c4ccc(S(=O)(=O)CC)cc4)c3)ccnc12 | 
3.3 | CCn1nnc2c(-c3ccc(F)c(-c4ccc(S(=O)(=O)CC)cc4)c3)cnnc21 | 
2.2 | CCn1cnc2c(-c3ccc(F)c(-c4ccc(S(=O)(=O)C5COC5)cc4OC)c3)cnnc21 | 
